Laboratory results: ChEMBL document CHEMBL1212828, “Synthesis and biological evaluation of novel pyrazole compounds” (Bioorg Med Chem, 2010)
Activity calls are given as the source filed them. No cut-off for these calls is given here.

Experiments:
THP-1 [1] = assay: Neuroprotective activity against LPS and IFN-gamma-stimulated neurotoxin production in human THP1 cell assessed as inhibition of THP1 cell secretion-induced toxicity to human SY-SH5Y cells after 48 hrs of LPS nd IFN-gamma challenge measured after 72 hrs by MTT assay; format: functional, cell-based
How it was run: (§1)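 THP-1 cells given compound 15 min before LPS (0.5 µg/mL) plus IFN-γ (150 U/mL), then incubated 48 h. Cell-free supernatant moved onto SH-SY5Y cells plated 24 h earlier. Neuronal survival after 72 h by MTT assay or LDH release. 11 independent experiments; IC50 estimated.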

Rattus norvegicus [2] = assay: Toxicity in Wistar albino rat assessed as ulcerogenic activity at 300 mg/kg, po qd for 3 days; format: organism-based; set-up: dose 300 mg/kg, route oral; settings: in vivo, 72 h
How it was run: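 Rats in groups of five, fasted 12 h with water ad libitum; oral dosing in two equal portions at 0 and 12 h for three days, 300 mg/kg per day; control given 1% gum acacia. Killed 6 h after last dose; stomach opened along greater curvature, saline-washed, inspected under 3× lens for hyperemia, hemorrhage, erosion or ulcer.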

THP-1 [3] = assay: Neuroprotective activity against LPS and IFN-gamma-stimulated neurotoxin production in human THP1 cell assessed as inhibition of THP1 cell secretion-induced toxicity to human SY-SH5Y cells after 48 hrs of LPS nd IFN-gamma challenge measured after 72 hrs by LDH release assay; format: functional, cell-based; how it was run: as §1
Rattus norvegicus [4] = assay: Antiinflammatory activity in Wistar albino rat assessed as inhibition of formalin-induced paw edema at 20 mg/kg, po administered 1 hr prior to formalin challenge measured after 2 hrs relative to control; format: functional
How it was run: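 Male Wistar rats, 180–200 g, groups of five; single oral dose 1 h before 2% formalin (0.1 mL) into subplantar left hind paw under light ether anaesthesia. Paw volume read by water plethysmometer at baseline and 1, 2, 3, 4 h; % inhibition = control (Vt−Vo) minus treated (Vt−Vo), over control, ×100. Means ± SEM; ANOVA with Student–Newman–Keuls.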

Rattus norvegicus [5] = assay: Antiinflammatory activity in Wistar albino rat sub-acute inflammatory model assessed as inhibition of formalin-induced paw edema at 20 mg/kg, po administered 1 hr prior to formalin challenge measured on day 8 relative to control; format: functional
How it was run: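 Male Wistar rats, 180–200 g, five per group, dosed orally 20 mg/kg daily for 7 consecutive days. Formalin (2%, 0.1 mL) injected subplantar into left hind paw under light ether 1 h after dosing, repeated on day 3. Paw volume measured plethysmographically on days 1 and 8; inhibition expressed relative to untreated controls.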

[6] = target: T1, Prostaglandin G/H synthase 1 (Ovis aries) (UniProt P05979); assay: Inhibition of ovine COX1 at 100 uM
T1 sequence (whole entry): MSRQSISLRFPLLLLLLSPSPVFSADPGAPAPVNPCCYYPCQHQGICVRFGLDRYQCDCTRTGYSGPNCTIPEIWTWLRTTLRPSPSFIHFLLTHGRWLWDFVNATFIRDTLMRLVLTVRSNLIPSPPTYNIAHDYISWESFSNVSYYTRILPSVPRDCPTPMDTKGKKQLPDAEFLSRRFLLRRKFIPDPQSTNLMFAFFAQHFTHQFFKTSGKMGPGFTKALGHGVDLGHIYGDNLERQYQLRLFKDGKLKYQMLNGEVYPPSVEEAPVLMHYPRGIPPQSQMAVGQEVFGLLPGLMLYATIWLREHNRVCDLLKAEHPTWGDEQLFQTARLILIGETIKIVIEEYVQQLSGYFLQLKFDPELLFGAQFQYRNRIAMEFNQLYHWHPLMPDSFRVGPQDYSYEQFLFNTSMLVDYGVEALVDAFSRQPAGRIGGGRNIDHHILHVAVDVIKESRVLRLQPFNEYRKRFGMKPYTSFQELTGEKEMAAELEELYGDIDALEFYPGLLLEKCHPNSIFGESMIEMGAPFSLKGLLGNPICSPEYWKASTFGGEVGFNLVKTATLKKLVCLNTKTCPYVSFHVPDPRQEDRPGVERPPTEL
How it was run: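 Screening kit with ovine COX-1 and human recombinant COX-2, run per manufacturer's protocol; percent inhibition of prostaglandin production measured for each isoform.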

THP-1 [7] = assay: Antiinflammatory activity in human THP1 cells assessed as reduction in LPS and IFN-gamma-induced MCP1 level at 500 uM after 24 hrs; format: functional, cell-based
How it was run: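 THP-1 cells in DMEM-F12 with 5% FBS, 24-well plates, pretreated 15 min with compound or DMSO vehicle, then stimulated with LPS 0.5 µg/mL plus IFN-γ 150 U/mL for 24 h. Death read as supernatant LDH (iodonitrotetrazolium formazan, 490 nm, fraction of Triton X-100 lysate); survival by MTT; MCP-1 by ELISA. Concentration effects by randomized block ANOVA; 8–11 independent experiments.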

THP-1 [8] = assay: Neuroprotective activity against LPS and IFN-gamma-stimulated neurotoxin production in human THP1 cells assessed as inhibition of THP1 cell secretion-induced toxicity to human sSH-SY5Y cells after 72 hrs by LDH release assay; format: functional, cell-based
How it was run: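 THP-1 cells pretreated 15 min with compound, then stimulated with LPS (0.5 µg/mL) plus IFN-γ (150 U/mL) for 24 h. Cell-free supernatant transferred to SH-SY5Y cells plated 24 h earlier (2 × 10^5 cells/mL). After 72 h, SH-SY5Y viability read by MTT (0.5 mg/mL, 1 h, 37 °C, OD570) or by LDH release (OD490, relative to Triton X-100 lysis). IC50 estimated.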

SH-SY5Y [9] = assay: Cytotoxicity against human SH-SY5Y cells assessed as reduction in cell viability at 100 uM after 72 hrs by MTT assay; format: functional
How it was run: (§2)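 SH-SY5Y neuroblastoma cells exposed directly to compound at 5–500 µM; viability determined 72 h later by MTT (0.5 mg/mL final, 1 h at 37 °C, SDS/DMF solubilization overnight, 570 nm), relative to cells in fresh medium only.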

SH-SY5Y [10] = assay: Neuroprotective activity against H2O2-induced oxidative stress in human SH-SY5Y cells; format: functional, cell-based
How it was run: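 SH-SY5Y cells seeded at 2 × 10^5/mL in DMEM-F12 with 5% FBS; after 24 h medium replaced by supernatant of THP-1 cells stimulated 24 h with LPS + IFN-γ, or by medium containing 250 µM H2O2, with compound added at transfer. Cell death measured by LDH assay 72 h later; five independent experiments; randomized block ANOVA.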

SH-SY5Y [11] = assay: Cytotoxicity against human SH-SY5Y cells assessed as reduction in cell viability at 500 uM after 72 hrs by MTT assay; format: functional; how it was run: as §2
THP-1 [12] = assay: Neuroprotective activity against LPS and IFN-gamma-stimulated neurotoxin production in human THP1 cells assessed as increase in THP1 cell secretion-induced LDH release to human SY-SH5Y cells at 10 to 100 uM after 72 hrs; format: functional, cell-based
How it was run: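 THP-1 cells treated with 10–100 µM compound 15 min before LPS/IFN-γ stimulation for 24 h. Supernatants transferred to SH-SY5Y cells. After 72 h, LDH released into the neuronal medium measured colorimetrically and expressed as a fraction of Triton X-100-lysed wells.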

SH-SY5Y (Homo sapiens) = assay: Neuroprotective activity against LPS and IFN-gamma-induced human THP1 cell supernatant-induced death of human SH-SY5Y cells after 72 hrs by MTT assay; settings: THP-1

Structure (SMILES) | IC50 (THP-1 [1]) | Activity (Rattus norvegicus [2]) | IC50 (THP-1 [3]) | inhibition in vivo at 20 mg/kg (Rattus norvegicus [4]) | inhibition in vivo at 20 mg/kg (Rattus norvegicus [5]) | inhibition [6] | Activity (THP-1 [7]) | Activity (THP-1 [8]) | Activity (SH-SY5Y [9]) | Activity (SH-SY5Y [10]) | Activity (SH-SY5Y [11]) | Activity (THP-1 [12]) | Activity (SH-SY5Y (Homo sapiens))
CC(NC(=O)C(=O)Nc1c(C#N)cnn1-c1ccccc1)c1ccccc1 (configuration not stated) | 14 µM | 10% | 40 µM | 27% | 38% | 24.5% |  |  |  |  |  |  | 
N#Cc1cnn(-c2ccccc2)c1NC(=O)C(=O)Nc1c(C#N)cnn1-c1ccccc1 |  | 0% |  | 41% | 44% | 11.2% | Active | Active | 23% | inactive | 86% | Active | Active
